High-throughput results (PubChem)
KCNK3 inh: human KCNK3 channel inhibitors, primary screen, CHO cells, FluxOR thallium flux, B-score; B-score at 10 µM; FluxOR fluorescence; stronger effect = lower value; 340,000 compounds, 0.84% hits; AID 602410, 2012;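 active = B-score under library mean minus 4 SD, starting fluorescence ratio at most library mean plus 5 SD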;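 note: more negative B-score means stronger inhibition of thallium flux through KCNK3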
hERG rescue: hERG rescue from dofetilide block, primary screen, cell-based, CHO-hERG, FluxOR thallium flux, dofetilide IC70; Voltage-gated inwardly rectifying potassium channel KCNH2 (Homo sapiens), Q12809; dofetilide IC70 present; activation (rescue from dofetilide block), less the hit threshold, % at 10 µM; 310,000 compounds, 0.51% hits; AID 1511, 2009;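 active = activation above the mean of controls blocked by dofetilide plus 5 SD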;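 note: thallium influx through hERG after potassium depolarization seen as dye fluorescence rise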
KCNQ1 act: potentiators or activators of KCNQ1 channel, primary screen, cell-based, thallium flux, high-throughput; CHO-K1 KCNQ1, thallium flux FluxOR fluorescence; stronger effect = higher value; B-score at 10 µM; 310,000 compounds, 0.35% hits; Potassium voltage-gated channel subfamily KQT member 1 (Homo sapiens), P51787;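 active = fluorescence ratio B-score, a plate-corrected score, at least three library SD, with initial intensity B-score within 5 SD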
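System: CHO-K1 cells stably expressing KCNQ1 / Medium: assay buffer for compound exposure, DMSO matched across wells / Reagent: thallium- and potassium-containing depolarizing buffer / Compound: one concentration, matched DMSO / Incubation: 20 min compound pretreatment at room temperature / Measured by: kinetic FluxOR fluorescence, 10 s baseline plus 110 s post-stimulus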
Cl transport mod: KCC2 cotransporter modulators, thallium flux, primary screen, cell-based, HEK293 KCC2, FluoZin-2 fluorescence, MLSMR; Solute carrier family 12 member 5 (Homo sapiens), Q9H2X9; KCC2 cells, thallium flux FluoZin-2 fluorescence; B-score of Tl+ flux slope (higher = more flux/activation; lower = inhibition) at 10 µM; 190,000 compounds, 2.2% hits;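 active = thallium flux slope and its plate-corrected score both differing from the plate sample mean at a set confidence after two filtering rounds, in either direction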;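 note: slope of fluorescence scaled to starting intensity during 10 to 20 s after thallium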
KCNK9 block: KCNK9 potassium channel inhibitors, primary screen, HEK293 cells, thallium flux; FluxOR thallium flux fluorescence; stronger effect = lower value; 310,000 compounds, 1.2% hits; B-score at 10 µM; Potassium channel subfamily K member 9 (Homo sapiens), Q9NPC2; AID 488922, 2010;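 active = ratio B-score over 3 SD below the library mean, with starting fluorescence within 5 SD of its mean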;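 note: negative B-score means less thallium flux so channel inhibition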
KCNQ1 block: inhibitors of human KCNQ1 channel, primary screen, cell-based, thallium flux, high-throughput | 310,000 compounds, 1.3% hits | B-score at 10 µM | CHO-K1 KCNQ1, FluxOR thallium flux fluorescence; stronger effect = higher value | Potassium voltage-gated channel subfamily KQT member 1 (Homo sapiens), P51787;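 active = compounds whose thallium flux B-score, printed positive for inhibition, exceeds three library SD while starting fluorescence stays within three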;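 note: channel opened by potassium depolarization with thallium stimulus after 20 min compound exposure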
KCNK9 inh conf: KCNK9 potassium channel inhibitors, confirmation, HEK293 cells, thallium flux, duplicate. shares compounds with KCNK9 block. FluxOR thallium flux fluorescence. inhibition, % at 10 µM. 4,900 compounds, 43% hits;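 active = thallium signal inhibited by more than 5 SD of the compound-free buffer control wells, on both duplicate plates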;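 note: 0% = assay buffer control wells without compound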
Kir21 sel: mouse Kir2.1 channel inhibition, confirmation, selectivity assay for KCNK9 modulator project, cell-based, HEK293, thallium flux; shares compounds with KCNK9 block; Kir2.1 cells, FluxOR thallium flux fluorescence; inhibition, % at 10 µM; 4,900 compounds, 4% hits; AID 492993, 2010;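 active = thallium signal drop more than 5 SD beyond the mean of the no-compound control wells, seen in both duplicate plates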;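 note: signal is fluorescence rise after thallium addition divided by baseline fluorescence; plate controls were assay buffer only for no effect and full block by chlorpromazine control for full effect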
Target sequence (P35561 whole entry, looked up): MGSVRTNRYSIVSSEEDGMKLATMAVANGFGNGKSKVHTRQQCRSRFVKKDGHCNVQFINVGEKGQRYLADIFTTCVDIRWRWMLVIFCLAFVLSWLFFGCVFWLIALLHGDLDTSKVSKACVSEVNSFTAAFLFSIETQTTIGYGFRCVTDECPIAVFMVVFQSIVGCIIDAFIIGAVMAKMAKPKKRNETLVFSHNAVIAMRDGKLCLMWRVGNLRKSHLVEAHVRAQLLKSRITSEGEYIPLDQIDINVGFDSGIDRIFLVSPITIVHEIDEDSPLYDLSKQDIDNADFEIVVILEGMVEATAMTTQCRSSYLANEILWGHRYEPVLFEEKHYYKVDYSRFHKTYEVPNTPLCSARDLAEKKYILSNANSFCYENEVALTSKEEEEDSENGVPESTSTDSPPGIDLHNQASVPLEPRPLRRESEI
HEK293 Tl ctr: thallium flux in non-induced HEK293 cells, confirmation, counter-screen for KCNK9 inhibitor project, cell-based, second counter screen, non-induced KCNK9-HEK293 | shares compounds with KCNK9 block | FluxOR thallium flux | inhibition, % at 10 µM | 4,900 compounds, 40% hits;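 active = thallium signal drop beyond 5 SD of the untreated control mean, on both duplicate plates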;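 note: plate controls were buffer only IC0 wells for no effect and SID17386958 at its maximal inhibitory level for full effect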
Active calls of the source: *; i = inactive; . = no result given. Hits are enriched below; roughly 4.1% of the tested compounds scored in any of these assays.

SMILES	KCNK3 inh	hERG rescue	KCNQ1 act	Cl transport mod	KCNK9 block	KCNQ1 block	KCNK9 inh conf	Kir21 sel	HEK293 Tl ctr
O=c1[nH]cc(S(=O)(=O)N2CCOCC2)c(=O)[nH]1	i	-8.3	i	.	i	i	.	.	.
CCN(CC)S(=O)(=O)c1ccc(=O)n(CC(=O)N2CCCc3cc(C)ccc32)c1	i	.	.	.	.	.	.	.	.
COc1ccc(CN(C)C(=O)Cn2cnc3c(OCc4ccccc4)ncnc32)cc1OC	i	.	.	.	.	.	.	.	.
CN1C(=O)C(=O)N(CC(=O)N2CCc3ccccc32)C1=O	i	-6.6	i	0.0322	i	i	.	.	.
CCN(CC)C(=O)[C@H]1C[C@H](CC(=O)NC(C)(C)C)C(=O)N2CCc3c([nH]c4ccc(Cl)cc34)[C@]12C	i	.	.	.	.	.	.	.	.
CCOC(=O)C1C(=O)C=C(/C=C/c2ccc(N(C)C)cc2)CC1c1ccccc1 (stereo not drawn)	i	-27.5	i	-1.44	-8.21*	8*	46.5%*	37.5%*	64.5%*
COc1cc(C)c(NC(=O)C(=S)NCCc2ccccc2)cc1C	i	-12.0	i	-0.184	i	i	i	i	i
CC(C)CCNC(=O)c1onc(CSc2ccccc2)c1C(=O)NCCC(C)C	i	-5.8	i	.	i	i	i	i	i
CCCOc1cccc(C(=O)N/N=C/c2ccoc2)c1	i	-7.7	i	.	i	i	.	.	.
CCCCN(C(=O)Cc1ccc(S(=O)(=O)N2CCOCC2)s1)c1ccccc1	i	-7.0	i	.	i	i	i	i	i
Cc1ccc(C(C)C)c(OCCCN2CCc3ccccc3C2)c1	i	-7.7	i	.	i	i	.	.	.
COc1ccc(OC)c(CN2CCN(Cc3cccc4ccccc34)CC2)c1	i	-19.5	i	0.0586	i	i	i	i	i
O=c1c(CN2CCN(c3cccc(Cl)c3)CC2)coc2c(Cl)cc(Cl)cc12	i	-11.2	i	0.43	i	i	i	i	i
CC1CCN(c2nnc(-c3cccs3)c3ccccc23)CC1	i	-5.8	i	-0.0811	i	i	.	.	.
COc1ccc(-c2nc(-c3ccc4c(c3)OCO4)[nH]c2-c2ccc(OC)cc2)cc1	i	-4.7	i	0.272	-9.18*	i	65.0%*	i	i
Cc1cc(S(=O)(=O)N2CCCCCC2)c(Cl)cc1Cl	i	-13.5	i	.	i	i	i	i	i
Cn1c(=O)c2c(nc(OC3CCCCCC3)n2C)n(C)c1=O	i	.	.	.	.	.	.	.	.
Cc1cccc(C(=O)NN2C(=O)C3C(c4ccccc4)C=CC(c4ccccc4)C3C2=O)c1 (stereo not drawn)	i	1.2	i	-0.293	-12.9*	i	41.0%*	i	i
COC(=O)c1cc(CNC(=O)Cc2ccsc2)ccc1OC	i	-5.3	i	.	i	i	.	.	.
CCc1ccc(OCCCCN(C)Cc2ccccc2)cc1	i	-8.6	i	.	i	i	i	i	i
CCn1nc(C(=O)Nc2ccccc2C)c(Cl)c1Cl	i	-6.6	i	-0.0875	i	i	.	.	.
